Drawing on ChEMBL document CHEMBL1126930, “New analogues of N-(2-aminoethyl)-4-chlorobenzamide (Ro 16-6491). Some of the most potent monoamine oxidase-B inactivators” (J Med Chem, 1993), this text covers IC50 for 17 compounds.

As usually defined, the IC50 is the concentration that gives 50% inhibition. Low readings indicate higher potency, high ones lower potency.

The experiment can be described thus: Inhibition of mitochondrial Monoamine oxidase-B purified from bovine liver. The procedure, abridged:
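MAO-B purified from bovine liver mitochondria. Enzyme preincubated 20 min with various inactivator concentrations. 10 μL aliquots then assayed for remaining activity in 490 μL of 1 mM benzylamine hydrochloride in 50 mM Tris-HCl, pH 9.0. IC50 extrapolated from plots of percent activity remaining versus inhibitor concentration. Duplicate runs varied by 0–5%.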

In turn, `NCCNC(=O)c1ccc([N+](=O)[O-])cc1` registered an IC50 of 48.2 µM. For `NCCNC(=O)c1ccccc1Br` the value was 1.2 µM. To `NCCNC(=O)c1ccc(Br)cc1` belongs 0.042 µM; to `NCCNC(=O)c1ccccc1`, 0.25 µM; to `NCCNC(=O)c1ccccc1F`, 0.16 µM. For `NCCNC(=O)c1cccc(Cl)c1` the value was 0.12 µM. `NCCNC(=O)c1ccccc1[N+](=O)[O-]` gave an IC50 of 2.17 µM. For `NCCNC(=O)c1cccc([N+](=O)[O-])c1` the value was 0.06 µM. For `NCCNC(=O)c1ccccc1I` the value was 61.5 µM; for `NCCNC(=O)c1ccc(Cl)cn1` [LAZABEMIDE], 0.03 µM. `NCCNC(=O)c1ccc(Cl)cc1` showed a half-inhibitory concentration (IC50) of 0.045 µM. For `NCCNC(=O)c1ccc(F)cc1` the value was 0.056 µM; for `NCCNC(=O)c1cccc(I)c1`, 0.037 µM; for `NCCNC(=O)c1cccc(Br)c1`, 0.052 µM. For `NCCNC(=O)c1ccc(I)cc1` the value was 0.17 µM; for `NCCNC(=O)c1cccc(F)c1`, 0.2 µM; for `NCCNC(=O)c1ccccc1Cl`, 0.49 µM.
